ChEMBL document CHEMBL3232813, “The identification, analysis and structure-based development of novel inhibitors of 6-hydroxymethyl-7,8-dihydropterin pyrophosphokinase” (Bioorg Med Chem, 2014)
Activity calls are given as the source filed them. The calls are words filed in the database; no cut-off is given here.

Columns and labels:
[1] = target: T1, 2-amino-4-hydroxy-6-hydroxymethyldihydropteridine pyrophosphokinase (Escherichia coli (strain K12), UniProt P26281); experiment: Binding affinity to GST-tagged Escherichia coli HPPK expressed in Escherichia coli by SPR assay based alternative equilibrium affinity method in presence of AMP-CPP
T1 sequence (P26281 whole entry): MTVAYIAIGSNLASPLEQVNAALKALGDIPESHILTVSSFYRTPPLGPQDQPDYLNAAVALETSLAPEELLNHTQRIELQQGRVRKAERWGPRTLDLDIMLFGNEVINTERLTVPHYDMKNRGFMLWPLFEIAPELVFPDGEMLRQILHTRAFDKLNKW
Procedure, shortened: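 E. coli HPPK expressed as a GST fusion, with the tag removed by thrombin. Minimally biotinylated and captured on a neutravidin chip. SPR run at 20 °C in 20 mM Tris pH 8.5, 100 mM NaCl, 10 mM MgCl2, 1 mM TCEP, 10% glycerol, 5% DMSO, with 2 µM AMPCPP. Compounds injected as a 3-fold series from 100 µM at 80 µL/min. Data double-referenced and fitted to a 1:1 model.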

[2] = target: T2, 2-amino-4-hydroxy-6-hydroxymethyldihydropteridine pyrophosphokinase (Escherichia coli (strain K12)) (UniProt P26281); experiment: Inhibition of GST-tagged Escherichia coli HPPK expressed in Escherichia coli using 6-hydroxymethyl-7,8-dihydropterin hydrochloride as substrate at 250 uM after 20 mins by luminescence assay
T2 sequence (whole entry): T1 sequence (P26281 whole entry)
Procedure, shortened: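 GST tag cleaved from E. coli HPPK; 5 ng enzyme used. Reaction contained 0.75 µM dihydropterin substrate, 0.75 µM ATP, 100 mM Tris-HCl pH 8.5, 10 mM MgCl2, 10 mM BME, 0.01% Tween 20, 0.01% BSA and 5% DMSO. Compound present at 250 µM. Ran 20 min at 23 °C. Unconsumed ATP read by Kinase-Glo luminescence and reported as % inhibition.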

[3] = target: T1, 2-amino-4-hydroxy-6-hydroxymethyldihydropteridine pyrophosphokinase; experiment: Inhibition of GST-tagged Escherichia coli HPPK expressed in Escherichia coli using 6-hydroxymethyl-7,8-dihydropterin hydrochloride as substrate after 20 mins by luminescence assay
Procedure, shortened: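 GST tag cleaved from E. coli HPPK; 5 ng enzyme used. Reaction contained 0.75 µM dihydropterin substrate, 0.75 µM ATP, 100 mM Tris-HCl pH 8.5, 10 mM MgCl2, 10 mM BME, 0.01% Tween 20, 0.01% BSA and 5% DMSO. Ran 20 min at 23 °C. Remaining ATP read by Kinase-Glo luminescence.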

[4] = target: T2, 2-amino-4-hydroxy-6-hydroxymethyldihydropteridine pyrophosphokinase (Escherichia coli (strain K12)); experiment: Binding affinity to GST-tagged Escherichia coli HPPK expressed in Escherichia coli by ITC method
[5] = target: T2, 2-amino-4-hydroxy-6-hydroxymethyldihydropteridine pyrophosphokinase (Escherichia coli (strain K12)); experiment: Binding affinity to GST-tagged Escherichia coli HPPK expressed in Escherichia coli by SPR assay in absence of AMP-CPP
Procedure, shortened: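 Thrombin-cleaved EcHPPK (GST removed), minimally biotinylated and captured (~3000–3700 RU) on a neutravidin chip. SPR at 20 °C, no AMPCPP, in 20 mM Tris pH 8.5, 100 mM NaCl, 10 mM MgCl2, 1 mM TCEP, 0.005% Tween20, 10% glycerol, 5% DMSO. Compounds run as 3-fold dilution series. Data double-referenced, solvent-corrected, fitted to a 1:1 model for K_D.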

| Activity [4] | Compound | Kd [1] | inhibition [2] | IC50 [3] | Activity [5] |
| --- | --- | --- | --- | --- | --- |
|  | Nc1nc2nc[nH]c2c(=O)[nH]1 [GUANINE] | 38 µM |  |  |  |
|  | COc1ccccc1C(=O)CSc1nc2nc(N)[nH]c(=O)c2[nH]1 |  | 12% |  |  |
|  | Cc1ccc(C(=O)C(C)Sc2nc3nc(N)[nH]c(=O)c3[nH]2)cc1 (centres undefined) |  | 13% |  |  |
|  | Cc1ccc(C(=O)CSc2nc3nc(N)[nH]c(=O)c3[nH]2)cc1 | 6.7 µM | 80% | 64 µM |  |
| Active | NC1N=C(O)c2nc(CO)cnc2N1 (centres undefined) |  |  |  |  |
|  | Nc1nc(O)c2nc(SCC(=O)N3CCOCC3)[nH]c2n1 |  | 6% |  |  |
|  | Nc1nc2[nH]cnc2c(=S)[nH]1 |  | 51% |  |  |
|  | CC(Sc1nc2nc(N)[nH]c(=O)c2[nH]1)C(=O)c1ccccc1 (centres undefined) |  | 10% |  |  |
|  | N#Cc1ccc(CSc2nc3nc(N)[nH]c(=O)c3[nH]2)cc1 | 29 µM | 53% | 254 µM | inactive |
|  | Nc1nc2nc(SCC(=O)c3ccc(F)cc3)[nH]c2c(=O)[nH]1 | 11.2 µM | 73% | 79 µM |  |
|  | Nc1nc2nc(SC(=O)c3ccc(F)cc3)[nH]c2c(=O)[nH]1 |  | 16% |  |  |
|  | Nc1nc2nc(SCCN3CCOCC3)[nH]c2c(=O)[nH]1 |  | 7% |  |  |
|  | COc1ccc(C(=O)CSc2nc3nc(N)[nH]c(=O)c3[nH]2)cc1 | 14.5 µM | 74% | 44 µM |  |
|  | Cc1cccc(C(=O)CSc2nc3nc(N)[nH]c(=O)c3[nH]2)c1 | 5.9 µM | 77% | 51 µM |  |
|  | Cc1ccccc1C(=O)CSc1nc2nc(N)[nH]c(=O)c2[nH]1 | 18.9 µM | 48% | 243 µM |  |
|  | Nc1nc2[nH]c(S)nc2c(=O)[nH]1 | > 100 µM | 18% |  |  |
|  | Nc1nc2[nH]cnc2c(=O)[nH]1 |  | 48% |  |  |
|  | Nc1nc(O)nc2nc[nH]c12 [ISOGUANINE] | 7.5 µM |  |  |  |
|  | N#Cc1ccc(C(=O)CSc2nc3nc(N)[nH]c(=O)c3[nH]2)cc1 | 39 µM | 68% | 88 µM |  |
|  | Cc1nc2c(=O)[nH]c(N)nc2[nH]1 | 18 µM |  |  |  |
|  | Nc1nc2nc(SCC(=O)c3ccc(O)cc3)[nH]c2c(=O)[nH]1 | 5.8 µM | 77% | 82 µM |  |
|  | Nc1nc2nc(SCC(=O)c3ccc(OCCN4CCOCC4)cc3)[nH]c2c(=O)[nH]1 |  | 5% |  |  |
|  | Nc1nc2nc(SCC(=O)c3ccccc3)[nH]c2c(=O)[nH]1 | 9.7 µM | 75% | 139 µM | inactive |
